From ChEMBL document CHEMBL3351316, “Scaffold hopping approach on the route to selective tankyrase inhibitors” (Eur J Med Chem, 2014)

Tests used:
[1] = target: Poly [ADP-ribose] polymerase 2 (Homo sapiens) (UniProt Q9UGN5); assay: Inhibition of human recombinant PARP2 incubated for 1 hr using histone substrate at 1 uM by luminescence based assay
Outline: (§1)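 Recombinant PARP enzyme reactions were run in duplicate for 1 h at rt on histone-coated plates in Tris·HCl pH 8.0 buffer with NAD+, biotinylated NAD+ and activated DNA. Detection used streptavidin-HRP for 30 min at rt, then a chemiluminescent developer. % inhibition = 100 − % activity, scaled between the no-compound (100%) and no-enzyme (0%) signals.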

[2] = target: Protein mono-ADP-ribosyltransferase PARP14 (Homo sapiens) (UniProt Q460N5); assay: Inhibition of human recombinant PARP14 at 10 uM incubated for 1 hr using NAD+, biotinylated NAD+ and activated DNA by luminescence based assay; outline: as §1
Sequence of Protein mono-ADP-ribosyltransferase PARP14 (Homo sapiens) (Q460N5 whole entry): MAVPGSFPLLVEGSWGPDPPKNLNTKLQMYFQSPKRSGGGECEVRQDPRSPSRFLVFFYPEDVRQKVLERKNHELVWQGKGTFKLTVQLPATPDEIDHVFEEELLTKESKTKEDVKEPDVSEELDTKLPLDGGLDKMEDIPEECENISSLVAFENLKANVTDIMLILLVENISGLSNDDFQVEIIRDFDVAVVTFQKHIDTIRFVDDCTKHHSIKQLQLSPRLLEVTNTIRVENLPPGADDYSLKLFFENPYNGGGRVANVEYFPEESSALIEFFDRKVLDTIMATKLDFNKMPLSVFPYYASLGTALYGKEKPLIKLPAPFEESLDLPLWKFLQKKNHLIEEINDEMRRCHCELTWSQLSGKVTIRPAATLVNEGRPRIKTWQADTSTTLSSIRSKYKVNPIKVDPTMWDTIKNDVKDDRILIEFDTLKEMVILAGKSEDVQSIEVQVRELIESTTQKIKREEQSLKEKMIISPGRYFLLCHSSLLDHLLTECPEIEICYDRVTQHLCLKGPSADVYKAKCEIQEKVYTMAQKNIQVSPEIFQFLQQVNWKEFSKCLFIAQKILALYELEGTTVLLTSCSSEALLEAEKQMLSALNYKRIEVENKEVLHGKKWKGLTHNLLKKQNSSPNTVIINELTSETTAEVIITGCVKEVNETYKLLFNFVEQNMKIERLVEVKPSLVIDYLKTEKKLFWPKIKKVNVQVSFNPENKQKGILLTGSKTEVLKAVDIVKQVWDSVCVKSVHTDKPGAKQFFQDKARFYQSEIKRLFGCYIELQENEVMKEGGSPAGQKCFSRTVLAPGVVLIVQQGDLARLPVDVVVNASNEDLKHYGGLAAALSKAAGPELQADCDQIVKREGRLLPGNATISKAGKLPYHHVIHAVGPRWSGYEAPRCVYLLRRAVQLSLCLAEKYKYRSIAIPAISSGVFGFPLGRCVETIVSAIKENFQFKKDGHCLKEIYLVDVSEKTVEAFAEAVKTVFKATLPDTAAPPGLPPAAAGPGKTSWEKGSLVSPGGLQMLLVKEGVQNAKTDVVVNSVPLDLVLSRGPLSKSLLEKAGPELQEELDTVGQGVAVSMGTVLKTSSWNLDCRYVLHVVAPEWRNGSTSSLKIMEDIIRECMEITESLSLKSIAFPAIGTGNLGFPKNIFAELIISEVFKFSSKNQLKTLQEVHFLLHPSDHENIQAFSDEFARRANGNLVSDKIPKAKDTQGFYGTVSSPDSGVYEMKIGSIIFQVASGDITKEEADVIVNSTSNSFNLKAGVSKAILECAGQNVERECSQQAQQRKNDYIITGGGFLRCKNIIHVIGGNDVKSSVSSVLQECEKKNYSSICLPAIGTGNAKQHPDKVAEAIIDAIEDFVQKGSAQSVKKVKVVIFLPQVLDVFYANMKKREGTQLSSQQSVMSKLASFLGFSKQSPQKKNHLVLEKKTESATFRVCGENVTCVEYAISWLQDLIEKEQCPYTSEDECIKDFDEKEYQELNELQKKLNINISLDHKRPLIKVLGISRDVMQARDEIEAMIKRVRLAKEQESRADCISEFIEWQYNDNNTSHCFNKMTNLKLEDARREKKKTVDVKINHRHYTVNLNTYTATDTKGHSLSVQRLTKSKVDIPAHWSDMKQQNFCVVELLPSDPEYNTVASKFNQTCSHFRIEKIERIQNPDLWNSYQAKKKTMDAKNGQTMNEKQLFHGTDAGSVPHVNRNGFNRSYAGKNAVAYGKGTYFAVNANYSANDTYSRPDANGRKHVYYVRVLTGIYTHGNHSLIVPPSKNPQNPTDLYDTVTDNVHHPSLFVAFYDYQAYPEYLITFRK

[3] = target: Protein mono-ADP-ribosyltransferase PARP6 (Homo sapiens) (UniProt Q2NL67); assay: Inhibition of human recombinant PARP6 at 10 uM incubated for 1 hr using NAD+, biotinylated NAD+ and activated DNA by luminescence based assay; outline: as §1
Sequence of Protein mono-ADP-ribosyltransferase PARP6 (Homo sapiens) (Q2NL67 whole entry): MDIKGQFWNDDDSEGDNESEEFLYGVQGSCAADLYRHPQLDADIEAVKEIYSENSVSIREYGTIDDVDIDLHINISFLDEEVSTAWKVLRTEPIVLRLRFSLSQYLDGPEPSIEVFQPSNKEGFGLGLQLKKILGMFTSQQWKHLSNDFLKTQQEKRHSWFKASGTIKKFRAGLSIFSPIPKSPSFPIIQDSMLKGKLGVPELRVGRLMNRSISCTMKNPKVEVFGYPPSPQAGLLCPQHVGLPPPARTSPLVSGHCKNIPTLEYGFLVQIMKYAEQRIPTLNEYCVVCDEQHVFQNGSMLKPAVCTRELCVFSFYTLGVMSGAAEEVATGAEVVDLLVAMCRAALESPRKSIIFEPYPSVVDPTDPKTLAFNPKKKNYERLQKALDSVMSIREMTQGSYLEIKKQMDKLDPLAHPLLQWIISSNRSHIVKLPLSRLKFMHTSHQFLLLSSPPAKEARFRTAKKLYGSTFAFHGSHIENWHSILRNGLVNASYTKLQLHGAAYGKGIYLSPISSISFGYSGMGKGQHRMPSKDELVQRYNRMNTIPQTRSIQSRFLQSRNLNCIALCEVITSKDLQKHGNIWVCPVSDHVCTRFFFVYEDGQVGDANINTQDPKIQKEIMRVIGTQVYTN

[4] = target: T1, Tankyrase 1/2 (Homo sapiens, UniProt Q9H2K2+O95271); assay: Inhibition of tankyrase in human DLD1 cells assessed as reduction in Wnt activity after 24 hrs by TCF-luciferase reporter gene assay; type: cell-based; conditions: dld-1
T1 sequence (Q9H2K2 whole entry): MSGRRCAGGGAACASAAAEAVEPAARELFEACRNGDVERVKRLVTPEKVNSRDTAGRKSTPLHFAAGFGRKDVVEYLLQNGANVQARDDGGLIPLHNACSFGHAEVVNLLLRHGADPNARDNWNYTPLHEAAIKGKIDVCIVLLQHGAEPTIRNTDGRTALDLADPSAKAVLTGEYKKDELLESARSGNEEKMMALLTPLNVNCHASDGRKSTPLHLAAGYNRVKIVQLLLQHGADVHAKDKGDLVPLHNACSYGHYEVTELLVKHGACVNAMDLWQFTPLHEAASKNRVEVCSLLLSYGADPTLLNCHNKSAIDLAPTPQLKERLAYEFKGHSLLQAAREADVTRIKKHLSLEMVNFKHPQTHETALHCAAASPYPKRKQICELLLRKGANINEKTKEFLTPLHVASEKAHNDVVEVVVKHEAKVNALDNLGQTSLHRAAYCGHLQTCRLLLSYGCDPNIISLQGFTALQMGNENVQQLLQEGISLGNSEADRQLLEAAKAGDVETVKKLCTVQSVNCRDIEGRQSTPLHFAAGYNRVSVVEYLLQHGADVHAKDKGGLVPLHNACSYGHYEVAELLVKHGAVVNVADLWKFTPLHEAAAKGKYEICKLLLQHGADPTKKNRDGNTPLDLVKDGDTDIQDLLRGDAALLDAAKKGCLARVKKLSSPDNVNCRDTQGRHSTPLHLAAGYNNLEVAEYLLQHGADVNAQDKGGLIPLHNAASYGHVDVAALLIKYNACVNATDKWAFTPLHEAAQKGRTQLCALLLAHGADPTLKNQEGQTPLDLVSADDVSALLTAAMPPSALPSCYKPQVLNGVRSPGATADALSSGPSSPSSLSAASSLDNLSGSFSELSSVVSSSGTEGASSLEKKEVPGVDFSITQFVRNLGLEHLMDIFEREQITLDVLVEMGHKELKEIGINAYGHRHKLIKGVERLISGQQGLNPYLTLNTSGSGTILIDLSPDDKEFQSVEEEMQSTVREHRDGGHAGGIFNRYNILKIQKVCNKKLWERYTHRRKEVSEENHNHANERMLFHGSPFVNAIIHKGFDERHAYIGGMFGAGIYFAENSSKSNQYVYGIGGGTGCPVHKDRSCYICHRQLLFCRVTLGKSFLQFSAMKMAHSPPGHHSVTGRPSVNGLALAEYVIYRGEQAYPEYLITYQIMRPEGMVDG
T1 sequence (O95271 whole entry): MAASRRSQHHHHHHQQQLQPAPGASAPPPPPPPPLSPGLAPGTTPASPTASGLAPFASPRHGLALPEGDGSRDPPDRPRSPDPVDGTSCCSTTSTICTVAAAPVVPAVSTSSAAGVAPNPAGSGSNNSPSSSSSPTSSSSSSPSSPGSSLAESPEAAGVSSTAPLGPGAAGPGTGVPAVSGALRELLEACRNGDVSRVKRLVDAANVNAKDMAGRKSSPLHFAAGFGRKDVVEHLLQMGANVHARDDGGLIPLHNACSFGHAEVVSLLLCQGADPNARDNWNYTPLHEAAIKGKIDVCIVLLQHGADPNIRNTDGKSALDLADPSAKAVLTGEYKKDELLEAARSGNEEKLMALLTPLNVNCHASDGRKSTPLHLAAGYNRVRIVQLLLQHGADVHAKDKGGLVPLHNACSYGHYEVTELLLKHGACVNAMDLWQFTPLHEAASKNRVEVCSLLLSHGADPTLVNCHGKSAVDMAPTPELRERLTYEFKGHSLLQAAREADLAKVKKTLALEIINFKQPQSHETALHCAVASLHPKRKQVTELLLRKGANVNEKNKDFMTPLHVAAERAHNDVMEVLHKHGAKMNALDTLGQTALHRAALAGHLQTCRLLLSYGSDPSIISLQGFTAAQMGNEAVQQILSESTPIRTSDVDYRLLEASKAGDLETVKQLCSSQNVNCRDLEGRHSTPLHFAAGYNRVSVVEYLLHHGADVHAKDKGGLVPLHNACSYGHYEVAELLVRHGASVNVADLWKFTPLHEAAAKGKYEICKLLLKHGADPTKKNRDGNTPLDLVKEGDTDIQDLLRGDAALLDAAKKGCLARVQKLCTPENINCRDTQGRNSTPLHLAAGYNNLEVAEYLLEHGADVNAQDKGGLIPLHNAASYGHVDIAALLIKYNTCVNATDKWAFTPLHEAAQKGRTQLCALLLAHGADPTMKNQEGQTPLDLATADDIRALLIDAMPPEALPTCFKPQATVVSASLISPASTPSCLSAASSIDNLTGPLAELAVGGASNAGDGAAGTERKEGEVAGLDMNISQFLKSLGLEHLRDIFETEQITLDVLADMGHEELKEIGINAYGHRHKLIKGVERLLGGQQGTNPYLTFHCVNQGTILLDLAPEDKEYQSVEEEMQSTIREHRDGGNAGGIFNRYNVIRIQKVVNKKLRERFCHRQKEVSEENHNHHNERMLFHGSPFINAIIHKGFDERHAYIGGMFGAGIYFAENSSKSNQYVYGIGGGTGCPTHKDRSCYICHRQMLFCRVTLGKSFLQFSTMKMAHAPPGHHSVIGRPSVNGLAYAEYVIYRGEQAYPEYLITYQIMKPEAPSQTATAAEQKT

Sequence of Poly [ADP-ribose] polymerase 2 (Homo sapiens) (Q9UGN5 whole entry): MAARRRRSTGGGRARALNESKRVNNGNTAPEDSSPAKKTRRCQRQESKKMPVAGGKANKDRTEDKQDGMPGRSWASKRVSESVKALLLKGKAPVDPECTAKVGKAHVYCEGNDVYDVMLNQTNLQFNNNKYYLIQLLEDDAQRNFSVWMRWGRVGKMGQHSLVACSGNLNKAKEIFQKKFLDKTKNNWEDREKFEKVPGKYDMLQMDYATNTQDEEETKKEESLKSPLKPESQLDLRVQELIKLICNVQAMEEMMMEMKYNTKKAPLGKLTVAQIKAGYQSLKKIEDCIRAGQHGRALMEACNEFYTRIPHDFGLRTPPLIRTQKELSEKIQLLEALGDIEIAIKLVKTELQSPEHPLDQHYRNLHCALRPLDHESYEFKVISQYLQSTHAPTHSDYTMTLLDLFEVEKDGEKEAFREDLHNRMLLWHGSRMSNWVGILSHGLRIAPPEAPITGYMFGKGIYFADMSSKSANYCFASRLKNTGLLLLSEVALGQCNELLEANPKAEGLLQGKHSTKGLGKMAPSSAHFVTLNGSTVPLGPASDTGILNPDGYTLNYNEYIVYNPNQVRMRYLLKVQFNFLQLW

`CC(C)(C)c1ccc(-c2nc3c(sc4ccccc43)c(=O)[nH]2)cc1` gave an inhibition [1] of 4%, an inhibition [2] of 0% and an inhibition [3] of 6%. For the same compound, the IC50 [4] was 832 nM.
